The list is not random: actives were taken first. Their share in the collection is about 1.8%.
Runt-CBFb FRET: Runt domain-CBFb interaction inhibition; AID 1496; Q01196+Q13951; inhibition, % at 20 µM; Cerulean-Runt/Venus-CBFb FRET ratio 530/480, 1 h; 220,000 compounds, 0.46% hits;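 active = inhibition over about 50% at 20 µM in the single-dose screen, limit read from the data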;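 note: 0% = DMSO wells and 100% = excess unlabeled CBFb competitor control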
Target sequence (Q01196 whole entry, looked up, the tested form may be a part): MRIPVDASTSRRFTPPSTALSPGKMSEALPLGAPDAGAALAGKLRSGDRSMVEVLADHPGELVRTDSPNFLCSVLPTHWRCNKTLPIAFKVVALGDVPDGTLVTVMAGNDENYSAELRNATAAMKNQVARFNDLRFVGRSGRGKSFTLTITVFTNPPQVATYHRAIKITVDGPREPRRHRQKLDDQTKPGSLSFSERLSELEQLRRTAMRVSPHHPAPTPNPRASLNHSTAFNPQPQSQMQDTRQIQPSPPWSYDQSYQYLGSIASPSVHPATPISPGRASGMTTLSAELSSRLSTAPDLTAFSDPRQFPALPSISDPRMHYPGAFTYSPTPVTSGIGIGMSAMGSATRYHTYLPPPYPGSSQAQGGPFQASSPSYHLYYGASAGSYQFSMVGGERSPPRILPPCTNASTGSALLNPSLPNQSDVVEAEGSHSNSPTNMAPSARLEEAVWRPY
Target sequence (Q13951 whole entry, looked up, the tested form may be a part): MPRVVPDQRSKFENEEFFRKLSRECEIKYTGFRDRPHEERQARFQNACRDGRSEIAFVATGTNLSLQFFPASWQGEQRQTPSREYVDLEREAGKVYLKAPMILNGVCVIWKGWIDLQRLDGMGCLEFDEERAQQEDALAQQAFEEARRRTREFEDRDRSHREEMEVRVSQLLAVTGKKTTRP
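Schedule: protein complex preformed 1 h, compound exposure 1 h, room temperature, dark; test system: Cerulean-labeled Runt domain protein; amount: 100 nM per protein; buffer or medium: Tris 50 mM pH 7.5, KCl, K2SO4, 0.01% BSA; read-out: loss of energy transfer signal; detection: FRET fluorescence; controls: 5 µM unlabeled CBFb as full-inhibition high control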
Runt-SMMHC FRET: Runt domain-CBFb-SMMHC interaction inhibition; Q01196+Q13951; Cerulean-Runt/Venus-CBFb-SMMHC FRET ratio 530/480, 1 h; inhibition, % at 20 µM; 220,000 compounds, 0.74% hits;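 active = mean inhibition across duplicate retests at 20 µM reaching about 50%, limit read from the data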;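 note: 0% = DMSO wells and 100% = wells with excess untagged CBFb-SMMHC; inhibitors lower the FRET ratio by blocking Runt binding to CBFb-SMMHC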
RanGTP-Impb inh: disruptors of Ran-importin-beta complex formation – biochemical, FRET, CFP-Ran, YFP-importin-beta, homogeneous, primary screen | cell-free CFP-Ran/YFP-importin-beta FRET ratio | inhibition, % (no concentration beside the values) | 300,000 compounds, 1.1% hits | AID 2216;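 active = more than half of the replicate wells show a fall in the fluorescence ratio signal beyond about 16%, limit read from the data, passing the limit was not always enough; inconclusive = exactly half of the replicate wells pass the set limit; inactive = fewer than half of replicates pass the limit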;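 note: 0% = DMSO wells and 100% = Ran loaded with GDP instead of GTP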
Hck-Nef inh: human Hck-Nef kinase inhibition; AID 463187; inhibition, % at 20 µM; P08631; 220,000 compounds, 0.68% hits; Recombinant Hck-YEEI plus Nef, Z-Lyte FRET kinase assay;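 active = Hck-Nef kinase inhibition above about 50%, limit read from the data; inactive = inhibition below that limit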;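 note: 0% = DMSO with Hck plus Nef and 100% = Hck alone without Nef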
Runt-CBFb TRFRET: disrupts human RUNX1 Runt domain binding to CBFb; shares compounds with Runt-CBFb FRET; TR-FRET RUNX1 Runt domain-CBFb binding; inhibition, % at 20 µM; 480 compounds, 20% hits; AID 1502; in the data active = inhibition above about 40%
The depositor's hits bear a star; i = inactive; ? = inconclusive; . = no result shown.

SMILES	Runt-CBFb FRET	Runt-SMMHC FRET	RanGTP-Impb inh	Hck-Nef inh	Runt-CBFb TRFRET
CC(C)(CNC(=O)c1ccccc1F)CNC(=O)c1ccccc1F	.	.	0	.	.
CCOC(=O)CCCNC(=O)CN1C(=O)NC(c2ccccc2)(c2ccccc2)C1=O	.	.	4	.	.
O=C1NC(=S)S/C1=C\c1ccc(SCc2ccco2)o1	39	34	.	85*	.
CCOC(=O)c1cnc2ccc(C)cc2c1Sc1ccc(F)cc1	86*	-10	-4	0	-48
CCC1=[N+](CC(=O)c2ccc(C)cc2)CCn2cccc21	-9	-25	-4	23	.
O=C(Cc1ccc(F)cc1)Nc1nnc(-c2ccc(F)cc2)o1	.	.	6	.	.
COc1cc(OC)cc(C(=O)/C=C2\Sc3ccccc3N2C)c1	57*	48	2	-4	6
COc1ccc(C2CC(=O)N3CN(c4ccc(C)c(Cl)c4)CSC3=C2C#N)cc1 (configuration not stated)	88*	38	?	1	8
CCN1CCN(Cc2c(O)ccc3c2O/C(=C\c2ccccc2)C3=O)CC1	-65	88*	-2	3	.
CCN1CCc2c(sc(NC(=O)c3ccc(S(=O)(=O)N4CCOCC4)cc3)c2C(N)=O)C1	9	16	?	-4	.
Nc1ccc(C#Cc2ccc3oc4ccccc4c(=O)c3c2)cc1	.	.	-3	.	.
CCc1ccccc1N1CSC2=C(C#N)C(c3ccccc3F)CC(=O)N2C1 (configuration not stated)	60*	92*	?	3	0
Cc1cccn2c(=O)c(/C=C(\C#N)C(N)=O)c(N3CCN(Cc4ccc5c(c4)OCO5)CC3)nc12	122*	.	8	1	.
Cc1ccc2nc3c(cc(C#N)c(=O)n3CC3CCCO3)c(=O)n2c1 (configuration not stated)	52*	65*	.	189*	.
CCCCN(C(=O)c1ccco1)C1CCS(=O)(=O)C1 (configuration not stated)	.	.	-5	.	.
CCOC(=O)c1cnc2ccc(Cl)cc2c1NCCN(C)C	64*	46	?	10	2
Cc1cc(C)nc(SCNC(=O)c2ccc(F)cc2)n1	53*	17	1	6	8
O=C(CSC1CS(=O)(=O)c2cc([N+](=O)[O-])ccc21)NNC(=O)c1ccc(Cl)cc1 (configuration not stated)	7	-3	-1	19	.
Cc1cccc(/N=C/c2sc3ccccc3c2O)n1	-1	-1	33*	5	.
Cc1ccc(C2OC34CCCCCC3C(C#N)(C(=N)O4)C2(C#N)C#N)cc1 (configuration not stated)	52*	99*	34*	-1	30
NS(=O)(=O)c1ccc(Sc2ccc3c(c2)CCC3)nc1	.	.	2	.	.
O=C(Nc1ccccc1)C1=C(c2ccccc2)S(=O)(=O)CCS1(=O)=O	52*	44	-1	18	23
NS(=O)(=O)c1ccc(-c2ccc(/C=C3\NC(=S)NC3=O)o2)cc1	.	.	0	.	.
CCOc1ccc2nc(NCCNC(=O)C(C)C)c(C)cc2c1	23	0	-2	-2	.
CN(C)c1nc(-c2cccs2)cc(C(F)(F)F)c1C#N	53*	92*	73*	-1	24
SMILES	Runt-CBFb FRET	Runt-SMMHC FRET	RanGTP-Impb inh	Hck-Nef inh	Runt-CBFb TRFRET
C=CCNC(=O)/C(C#N)=C/c1c(N(Cc2ccccc2)Cc2ccccc2)nc2ccccn2c1=O	51*	71*	4	3	-8
O=C(NCc1ccc(F)cc1)c1noc2c1CCCC2	54*	-1	-3	0	4
Cc1c(NC(=O)Nc2ccc(F)cc2F)c(=O)n(-c2ccccc2)n1C	.	.	4	.	.
O=C(NC(=S)NCCc1ccccc1)c1cccc(Cl)c1	.	.	3	.	.
COC(=O)c1ccc(COc2ccc(/C=N/NC(N)=S)cc2)o1	2	-4	4	-5	.
Cn1c(=O)nc2n(Cc3ccccc3)c3ccccc3cc-2c1=O	90*	82*	121*	16	-53
CCCCCCc1cc2cc(C(=O)Nc3ccc(OC)cc3)c(=O)oc2cc1O	65*	102	41*	28	-12
CC(=O)Nc1cc[n+](C(C)C(=O)c2ccc(Br)cc2)cc1 (configuration not stated)	-2	2	1	11	.
CC1CCN(C(=O)Cn2c3ccccc3c3nc4n(c(=O)c32)CCS4)CC1	.	.	3	.	.
CN1/C(=C/C(=O)C2CCC2)Sc2ccccc21	51*	25	4	3	8
COc1ccc(NC(=O)C2Cc3cc(S(=O)(=O)N4CCCCC4)ccc3N2C(C)=O)cc1Cl (configuration not stated)	.	.	-1	.	.
CC(=O)c1sc(N/N=C\c2ccc(Br)cc2)nc1C	-24	-50	-1	0	.
COc1ccccc1NC(=O)CCc1nnc2ccc(N3CCC4(CC3)OCCO4)nn12	.	.	2	.	.
CCc1noc(C)c1C(=O)NCCc1ccccc1	.	.	-6	.	.
CC(OC(=O)c1ccc2c(=O)n3c(nc2c1)CCC3)C(=O)NC1CCCCC1C (configuration not stated)	.	.	2	.	.
Cc1cc(F)ccc1S(=O)(=O)Nc1ccccc1C(=O)NCc1cccnc1	1	-2	1	-24	.
O=C(CSc1nc2ccccc2s1)Nc1ccc(Cl)c(C(=O)O)c1	16	17	3	38	.
CCN(CC)c1ccc(/C=N/NC(=O)c2ccco2)cc1	0	-8	3	13	.
CCOC(=O)c1nc(SC)n(C)c1C(=O)OCC	0	-1	-8	12	.
Oc1ccc(N=Cc2ccc(-c3cccs3)s2)cc1	69*	.	28*	1	50*
CC1(C)CC(=O)c2c(oc3cc(O)c(O)cc23)C1	52*	44	0	-2	25
Cc1cc2c(c(=O)n1Cc1cccnc1)C(Cc1ccccc1)C(C#N)=C(N)O2 (configuration not stated)	58*	86*	36*	1	-21
O=c1oc2c(-c3ccc([N+](=O)[O-])cc3)cc(O)cc2s1	56*	4	7	7	-8
O=C(CSc1nc2ccccc2s1)Nc1cc(C(=O)O)cc(C(=O)O)c1	55*	52	-1	49	33
N#CCCCCn1ccc(NC(=O)c2ccc(Cl)cc2O)n1	.	.	1	.	.
CCOC(CNC(=O)C(=O)Nc1cc2c3c(c1)CCN3C(=O)CC2)OCC	.	.	0	.	.
CC(Nc1ccc(Cl)cc1)C(=O)NN (configuration not stated)	2	-1	-1	13	.
CCOC(=O)c1nc(NCc2cccc(OC)c2)c2ccccc2n1	-3	-2	3	17	.

Assay outcomes: PubChem, several laboratories
